Measurements reported in ChEMBL document CHEMBL3585301 (Bioorg Med Chem Lett, 2014).
Active and inactive are the calls of the source. The rule behind the calls is not given here.

Columns and labels:
MV4-11 [1] = assay: Anticancer activity against human MV4-11 cells assessed as reduction in cell proliferation after 48 hrs by WST-1 assay; assay type: functional, cell-based; conditions: MV4-11, 48 h
Method in brief: (§1)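 Cells were exposed to compound for 48 h and proliferation was measured from dose-response curves. NCM460 was tested at doses up to 20 µM. U-2 OS was also read in the 2.5-5.0 µM range. IC50 was calculated from the curves. Data are mean of quadruplicates ± SD from three independent trials.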

Jurkat E6.1 = assay: Anticancer activity against human Jurkat E6-1 cells assessed as reduction in cell proliferation after 48 hrs by WST-1 assay; assay type: functional, cell-based; conditions: Jurkat E6.1, 48 h; method in brief: as §1
[2] = Anticancer activity against human Saos2 cells assessed as reduction in cell proliferation after 48 hrs by WST-1 assay; assay type: functional, cell-based; conditions: SAOS-2, 48 h; method in brief: as §1
U2OS [3] = assay: Anticancer activity against human U2OS cells assessed as reduction in cell proliferation after 48 hrs by WST-1 assay; assay type: functional, cell-based; method in brief: as §1
[4] = Cytotoxicity against human NCM460 cells assessed as reduction in cell proliferation after 48 hrs by WST-1 assay; assay type: cell-based; conditions: NCM460, 48 h; method in brief: as §1
U2OS [5] = assay: Anticancer activity against human U2OS cells assessed as reduction in cell proliferation at 2.5 to 5 uM after 48 hrs by WST-1 assay; assay type: functional; set-up: scale not given: the % may be the effect or the level left; method in brief: as §1
SAOS-2 = assay: Induction of apoptosis in human Saos2 cells assessed as phosphatidylserine externalization at 0.01 and 5 uM after 48 hrs by AnnexinV/propidium iodide staining based Tali-image based cytometry; assay type: functional, cell-based
Method in brief: (§2)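 After 48 h treatment, phosphatidylserine externalization was detected with Annexin V–Alexa Fluor 488, and membrane-permeabilized (necrotic) cells were detected by propidium iodide uptake. Green and/or red populations were quantified by image-based cytometry. Signal above the control baseline was scored as apoptotic, necrotic, or both. Data are mean ± SD of three independent trials.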

MV4-11 [6] = assay: Induction of apoptosis in human MV4-11 cells assessed as phosphatidylserine externalization at 0.0075 and 5 uM after 48 hrs by AnnexinV/propidium iodide staining based Tali-image based cytometry; assay type: functional, cell-based; method in brief: as §2
[7] = Induction of apoptosis in human NCM460 cells assessed as phosphatidylserine externalization 0.1 and 20 uM after 48 hrs by AnnexinV/propidium iodide staining based Tali-image based cytometry; assay type: cell-based; conditions: ncm460, 48 h; method in brief: as §2
Tubulin (Sus scrofa) [8] = molecular target: T1, Tubulin (Sus scrofa) (UniProt P02554+P02550); assay: Inhibition of porcine brain tubulin polymerization at 3 uM measured for 1 hr by spectrofluorometer analysis
T1 sequence (P02550 whole entry, looked up): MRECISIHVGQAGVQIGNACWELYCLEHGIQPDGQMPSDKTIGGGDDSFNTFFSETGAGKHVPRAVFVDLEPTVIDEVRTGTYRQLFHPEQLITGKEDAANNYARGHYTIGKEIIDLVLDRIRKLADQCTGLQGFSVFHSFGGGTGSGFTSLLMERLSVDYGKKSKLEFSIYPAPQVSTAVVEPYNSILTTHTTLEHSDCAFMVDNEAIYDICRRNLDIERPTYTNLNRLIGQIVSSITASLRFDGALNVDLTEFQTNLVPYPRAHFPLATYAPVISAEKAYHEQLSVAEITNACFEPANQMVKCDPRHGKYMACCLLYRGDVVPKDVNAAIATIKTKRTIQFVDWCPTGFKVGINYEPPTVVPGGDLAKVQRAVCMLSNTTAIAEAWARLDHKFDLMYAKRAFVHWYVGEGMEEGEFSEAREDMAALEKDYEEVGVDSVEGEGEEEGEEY
T1 sequence (P02554 whole entry, looked up): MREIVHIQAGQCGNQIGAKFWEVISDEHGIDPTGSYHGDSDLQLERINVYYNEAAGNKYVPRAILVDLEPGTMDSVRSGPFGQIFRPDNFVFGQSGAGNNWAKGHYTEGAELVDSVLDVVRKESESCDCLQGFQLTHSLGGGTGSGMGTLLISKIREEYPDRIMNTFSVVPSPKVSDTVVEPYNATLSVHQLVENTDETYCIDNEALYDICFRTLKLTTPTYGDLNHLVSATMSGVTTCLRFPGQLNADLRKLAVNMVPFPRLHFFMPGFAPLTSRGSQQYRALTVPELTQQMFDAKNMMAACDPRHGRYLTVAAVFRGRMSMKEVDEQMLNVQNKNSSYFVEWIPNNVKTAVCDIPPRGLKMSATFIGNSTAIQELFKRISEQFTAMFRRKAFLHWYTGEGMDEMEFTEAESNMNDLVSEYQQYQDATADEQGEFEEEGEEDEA
Method in brief: (§3)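 This was an in vitro tubulin polymerization assay monitored kinetically for 1 h against a DMSO vehicle control. Polymerization was read fluorometrically from incorporation of a fluorescent reporter, in relative fluorescence units. Data are mean of duplicates ± SEM of three independent trials, compared with control.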

Tubulin (Sus scrofa) [9] = molecular target: T1, Tubulin (Sus scrofa); assay: Inhibition of porcine brain tubulin polymerization at 10 uM measured for 1 hr by spectrofluorometer analysis; method in brief: as §3
U2OS [10] = assay: Anticancer activity against human U2OS cells assessed as reduction in cell proliferation at 10 uM after 48 hrs by WST-1 assay; assay type: functional, cell-based
Method in brief: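 This was a blind single-concentration screen of a 600-compound library against U-2 OS osteosarcoma cells. Each compound was tested at 10 µM for 48 h, and reduced proliferation was flagged for follow-up.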

| SMILES | IC50 (MV4-11 [1]) | IC50 (Jurkat E6.1) | IC50 [2] | IC50 (U2OS [3]) | IC50 [4] | Activity (U2OS [5]) | Activity (SAOS-2) | Activity (MV4-11 [6]) | Activity [7] | inhibition (Tubulin (Sus scrofa) [8]) | inhibition (Tubulin (Sus scrofa) [9]) | inhibition (U2OS [10]) |
| --- | --- | --- | --- | --- | --- | --- | --- | --- | --- | --- | --- | --- |
| COc1ccc(/C=C\c2cc(OC)c(OC)c(OC)c2)cc1O [COMBRETASTATIN A4] | 6.27 nM | 6.08 nM | 11.4 nM | 14.1 nM | > 20000 nM | 30% | Active | Active | Non-toxic | Active | – | – |
| COc1ccc(-c2ccc(OC)c(OC)c2OC)cc1O | 2760 nM | 965 nM | 5430 nM | > 20000 nM | > 20000 nM | 60% | Active | Active | Non-toxic | inactive | Active | Active |
| COc1cc(-c2ccc(OC)c(OC)c2OC)ccc1O | 1250 nM | 486 nM | 1770 nM | > 20000 nM | > 20000 nM | 60% | Active | Active | Non-toxic | Active | Active | Active |
